# Data as given in ChEMBL document CHEMBL1629556 (2008).
# Calls of active or inactive are those of the source. The rule behind the calls is not given here.
# What was measured:
# Staphylococcus aureus [1] = assay: Antibacterial activity against Staphylococcus aureus isolate 1326 infected in Wistar rat thigh infection model assessed as bacterial load per gram of thigh at 200 mg/kg, sc administered 2 hrs postinfection and every 6 hrs thereafter for 1 day measured after 24 hrs (reference value: 8.6%); type: functional; conditions: route subcutaneous
# Staphylococcus aureus [2] = assay: Antibacterial activity against Staphylococcus aureus isolate 1306 infected in Wistar rat thigh infection model assessed as bacterial load per gram of thigh at 200 mg/kg, sc administered 2 hrs postinfection and every 6 hrs thereafter for 1 day measured after 24 hrs (reference value: 8.6%); type: functional; conditions: route subcutaneous
# Staphylococcus aureus [3] = assay: Effect on growth of mecA-negative Staphylococcus aureus isolate 29213 by assessed as highest compound concentration at which cell growth occurred measured after 48 hrs; type: functional
# Procedure, shortened: (§1)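 Overnight cultures were set to 4 McFarland in cation-adjusted MH broth and spread at about 10^8, 10^7 and 10^6 CFU, or 10^4 if growth was confluent. Colonies were counted after 48 h at 35°C. Three runs, median CFU.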
# Staphylococcus aureus [4] = assay: Antibacterial activity against Staphylococcus aureus isolate 2712 infected in Wistar rat thigh infection model assessed as bacterial load per gram of thigh at 200 mg/kg, sc administered 2 hrs postinfection and every 6 hrs thereafter for 1 day measured after 24 hrs (reference value: 8.6%); type: functional; conditions: route subcutaneous
# Staphylococcus aureus [5] = assay: Antibacterial activity against Staphylococcus aureus isolate 6083 by agar dilution method; type: functional
# Staphylococcus aureus [6] = assay: Effect on growth of Staphylococcus aureus isolate 4666 assessed as highest compound concentration at which cell growth occurred measured after 48 hrs; type: functional; procedure, shortened: as §1
# Staphylococcus aureus [7] = assay: Effect on growth of Staphylococcus aureus isolate 1552 assessed as highest compound concentration at which cell growth occurred measured after 48 hrs; type: functional; procedure, shortened: as §1
# Staphylococcus aureus [8] = assay: Antibacterial activity against Staphylococcus aureus isolate 1326 by agar dilution method; type: functional
# Procedure, shortened: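 mecA-positive clinical isolate collected October–November 2006, species confirmed on Vitek 2. MIC determined by agar dilution following CLSI guidelines, with 2-μg/ml concentration steps from 2 to 16 μg/ml.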
# Staphylococcus aureus [9] = assay: Antibacterial activity against Staphylococcus aureus isolate 2712 by agar dilution method; type: functional
# Staphylococcus aureus [10] = assay: Antibacterial activity against Staphylococcus aureus isolate 4666 infected in Wistar rat thigh infection model assessed as bacterial load per gram of thigh at 200 mg/kg, sc administered 2 hrs postinfection and every 6 hrs thereafter for 1 day measured after 24 hrs (reference value: 8.6%); type: functional; conditions: route subcutaneous
# Staphylococcus aureus [11] = assay: Antibacterial activity against Staphylococcus aureus isolate 1306 assessed as reduction in bacterial count at 20 ug/ml after 24 hrs by time-kill assay; type: functional, organism-based
# Procedure, shortened: (§2)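 Overnight Mueller-Hinton broth cultures were diluted in cation-adjusted MH broth. About 10^6 to 10^7 CFU went into MH broth with 20 μg/ml dicloxacillin at 35°C. Viable counts were made by spreading 0.1 ml at 0, 1, 3, 6, 9, 14, 24, 30, 42 and 48 h. Three runs, with the median CFU plotted semilogarithmically.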
# Staphylococcus aureus [12] = assay: Antibacterial activity against Staphylococcus aureus isolate 4666 by agar dilution method; type: functional
# Staphylococcus aureus [13] = assay: Effect on growth of Staphylococcus aureus isolate 1326 assessed as highest compound concentration at which cell growth occurred measured after 48 hrs in presence of 2% NaCl; type: functional
# Procedure, shortened: (§3)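 Inocula of about 10^8 to 10^6 CFU came from a 4 McFarland suspension. Colonies were counted after 48 h at 35°C. Three runs, median CFU.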
# Staphylococcus aureus [14] = assay: Antibacterial activity against Staphylococcus aureus isolate 1552 infected in Wistar rat thigh infection model assessed as bacterial load per gram of thigh at 200 mg/kg, sc administered 2 hrs postinfection and every 6 hrs thereafter for 1 day measured after 24 hrs (reference value: 8.6%); type: functional; conditions: route subcutaneous
# Staphylococcus aureus [15] = assay: Antibacterial activity against Staphylococcus aureus isolate 1552 by agar dilution method; type: functional
# Staphylococcus aureus [16] = assay: Antibacterial activity against mecA-negative Staphylococcus aureus isolate 29213 by agar dilution method; type: functional
# Staphylococcus aureus [17] = assay: Effect on growth of against Staphylococcus aureus isolate 4666 assessed as highest compound concentration at which cell growth occurred measured after 48 hrs in presence of 2% NaCl; type: functional; procedure, shortened: as §3
# Staphylococcus aureus [18] = assay: Antibacterial activity against Staphylococcus aureus isolate 1306 by agar dilution method; type: functional
# Staphylococcus aureus [19] = assay: Effect on growth of Staphylococcus aureus isolate 1306 assessed as highest compound concentration at which cell growth occurred measured after 48 hrs; type: functional; procedure, shortened: as §1
# Staphylococcus aureus [20] = assay: Antibacterial activity against Staphylococcus aureus isolate 1326 assessed as reduction in bacterial count at 20 ug/ml after 24 hrs by time-kill assay; type: functional, organism-based; procedure, shortened: as §2
# Staphylococcus aureus [21] = assay: Antibacterial activity against Staphylococcus aureus isolate 4666 assessed as reduction in bacterial count at 20 ug/ml after 24 hrs by time-kill assay; type: functional, organism-based; procedure, shortened: as §2
# Staphylococcus aureus [22] = assay: Antibacterial activity against Staphylococcus aureus isolate 6083 assessed as reduction in bacterial count at 20 ug/ml after 24 hrs by time-kill assay; type: functional, organism-based; procedure, shortened: as §2
# Staphylococcus aureus [23] = assay: Antibacterial activity against Staphylococcus aureus isolate 29213 infected in Wistar rat thigh infection model assessed as bacterial load per gram of thigh at 200 mg/kg, sc administered 2 hrs postinfection and every 6 hrs thereafter for 1 day measured after 24 hrs (reference value: 8.6%); type: functional; conditions: route subcutaneous
# Staphylococcus aureus [24] = assay: Antibacterial activity against Staphylococcus aureus isolate 2712 assessed as reduction in bacterial count at 20 ug/ml after 24 hrs by time-kill assay; type: functional, organism-based; procedure, shortened: as §2
# Staphylococcus aureus [25] = assay: Antibacterial activity against Staphylococcus aureus isolate 1552 assessed as reduction in bacterial count at 20 ug/ml after 24 hrs by time-kill assay; type: functional, organism-based; procedure, shortened: as §2
# Staphylococcus aureus [26] = assay: Effect on growth of Staphylococcus aureus isolate 1326 assessed as highest compound concentration at which cell growth occurred measured after 48 hrs; type: functional; procedure, shortened: as §1
# Staphylococcus aureus [27] = assay: Antibacterial activity against Staphylococcus aureus isolate 6083 infected in Wistar rat thigh infection model assessed as bacterial load per gram of thigh at 200 mg/kg, sc administered 2 hrs postinfection and every 6 hrs thereafter for 1 day measured after 24 hrs (reference value: 8.6%); type: functional; conditions: route subcutaneous
# Staphylococcus aureus [28] = assay: Antibacterial activity against mecA-negative Staphylococcus aureus isolate 29213 assessed as reduction in bacterial count at 20 ug/ml after 24 hrs by time-kill assay; type: functional, organism-based; procedure, shortened: as §2
smiles,measurement,setting,value
Cc1onc(-c2ccccc2)c1C(=O)N[C@@H]1C(=O)N2[C@@H]1SC(C)(C)[C@@H]2C(=O)O [OXACILLIN],Activity,Staphylococcus aureus [1],4.3%
same,Activity,Staphylococcus aureus [2],9.7%
same,Activity,Staphylococcus aureus [3],0.5 µg/mL
same,Activity,Staphylococcus aureus [4],8.8%
same,MIC,Staphylococcus aureus [5],6 mg/L
same,Activity,Staphylococcus aureus [6],1 µg/mL
same,Activity,Staphylococcus aureus [7],64 µg/mL
same,MIC,Staphylococcus aureus [8],0.25 mg/L
same,MIC,Staphylococcus aureus [9],256 mg/L
same,Activity,Staphylococcus aureus [10],10.4%
same,inhibition,Staphylococcus aureus [11],Active
same,MIC,Staphylococcus aureus [12],1 mg/L
same,Activity,Staphylococcus aureus [13],1 µg/mL
same,Activity,Staphylococcus aureus [14],9.1%
same,MIC,Staphylococcus aureus [15],1 mg/L
same,MIC,Staphylococcus aureus [16],0.125 mg/L
same,Activity,Staphylococcus aureus [17],2 µg/mL
same,MIC,Staphylococcus aureus [18],0.5 mg/L
same,Activity,Staphylococcus aureus [19],32 µg/mL
same,inhibition,Staphylococcus aureus [20],Active
same,inhibition,Staphylococcus aureus [21],Active
same,inhibition,Staphylococcus aureus [22],Active
same,Activity,Staphylococcus aureus [23],12.4%
same,inhibition,Staphylococcus aureus [24],inactive
same,inhibition,Staphylococcus aureus [25],Active
same,Activity,Staphylococcus aureus [26],0.5 µg/mL
same,Activity,Staphylococcus aureus [27],6.2%
same,inhibition,Staphylococcus aureus [28],Active
